Bioassay records (PubChem BioAssay)
In the library only some 4.3% were active in any assay of this set; here they are far more common.
UBC9 SUMO inh = SUMOylation inhibition; P63279; HTRF SUMOylation assay, SAE1/SAE2 + UBC9, in vitro; inhibition, % at 35 µM; hit rate 0.36% among 290,000; in the data active = inhibition above about 50%, passing the limit was not always enough
Target sequence (P63279 whole entry, looked up): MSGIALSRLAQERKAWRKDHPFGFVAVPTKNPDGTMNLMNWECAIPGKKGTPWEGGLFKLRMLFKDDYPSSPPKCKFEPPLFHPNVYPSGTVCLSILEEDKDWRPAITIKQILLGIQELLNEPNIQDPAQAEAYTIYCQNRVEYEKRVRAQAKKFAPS
PREPL inh = inhibitors of human prolyl oligopeptidase-like enzyme PREPL | Q4J6C6 | recombinant PREPL, fluorescence polarization activity-based probe | inhibition, % at 5.96 µM | hit rate 0.68% among 320,000 | AID 2751; in the data active = inhibition above about 43%;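 also: 0% = enzyme with DMSO and 100% = wells lacking enzyme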
ALR inh = blocks human ALR sulfhydryl oxidase activity. hit rate 3.8% among 290,000. P55789. purified ALR, DTT oxidation, H2O2 HRP-luminol luminescence. inhibition, % (concentration not given with the values). AID 485317;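 active = mean replicate inhibition above about 79%, with every replicate also reaching it, limit read from the data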
Target sequence (P55789 whole entry, looked up): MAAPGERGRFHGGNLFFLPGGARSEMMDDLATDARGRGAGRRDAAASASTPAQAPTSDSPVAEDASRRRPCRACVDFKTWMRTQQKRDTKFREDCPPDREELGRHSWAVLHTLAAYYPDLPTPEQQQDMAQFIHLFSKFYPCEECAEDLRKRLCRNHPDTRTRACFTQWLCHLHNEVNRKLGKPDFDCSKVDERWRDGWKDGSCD
RBBP9 inhibitor = human RBBP9 hydrolase inhibition; O75884; recombinant RBBP9, FP-Rh probe fluorescence polarization; inhibition, % at 7.94 µM; hit rate 0.2% among 220,000;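 active = inhibition above the campaign mean of all tested compounds plus 3 SD, cut at about 14% in these data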;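 also: plate controls were DMSO wells with RBBP9 for no effect and wells lacking RBBP9 protein for full effect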
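Material: RBBP9 protein. Amount: RBBP9 at 2.5 µM in dispensed solution, before mixing. Schedule: 30 min then 45 min, 25 °C. Medium: Tris buffer pH 8.0, NaCl, Pluronic. Measured by: fluorescence polarization. Measure: percent inhibition from mP, scaled between DMSO and no-protein wells. Replication: one well per compound.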
UBC13 inh = inhibitors of human UBC13 polyubiquitin chain formation; P61088; TR-FRET; inhibition, % at 20 µM; hit rate 0.47% among 330,000; AID 485273; in the data active = inhibition above about 45%, passing the limit was not always enough
Rin1 Abl inh = human Rin1-Abl interaction inhibition; P00519+Q13671; inhibition, % at 7.35 µM; hit rate 0.4% among 360,000; AID 588664; TR-FRET Rin1/Abl binding, biochemical; in the data active = inhibition above about 5%, passing the limit was not always enough
* hit, by the source's call; / = not tested or not shown.

SMILES	UBC9 SUMO inh	PREPL inh	ALR inh	RBBP9 inhibitor	UBC13 inh	Rin1 Abl inh
NNC(=O)c1cccc(COc2cccc(Br)c2)c1	-22	-17	-5	-13	0	-1
COc1cc(Nc2c3c(nc4ccccc24)CCC3)cc(OC)c1OC	16	29	99*	/	10	-4
Cc1nc(-c2ccc(F)cc2)c(CC(=O)NCC(=O)Nc2ccc(F)c(F)c2)s1	/	5	/	/	-5	3
COc1cc(Cc2ccc(N)c(OC)c2)ccc1N	-5	9	98*	-6	3	-3
CC(C)OP(=O)(c1ccc(N(C)C)cc1)C(O)c1ccc(N(C)C)cc1 (centres undefined)	14	7	98*	/	2	3
COc1ccc(-c2ccc(CCC(=O)O)n2-c2ccccc2OC)cc1	16	12	99*	/	-14	4
Cc1ccc(S(=O)(=O)NN=C(c2ccccc2)c2cccs2)cc1	/	/	/	/	/	1
Nc1cccc(C(=O)Nc2ccco2)c1	1	14	98*	3	-2	-5
CCCn1ncc2c(Nc3ccc(C)c(C)c3)ncnc21	7	14	96*	/	8	1
Cc1ccc(C(=O)NC(=S)NNC(=O)c2ccc([N+](=O)[O-])cc2)cc1	-86	-7	99*	/	-10	1
CC(=O)N1CC(=O)N=C1SCC(=O)Nc1nc(C)c(-c2ccccc2)s1	-15	-1	98*	-2	21	1
CCOC(=O)c1c(-c2ccccc2)[nH]c2ccc(O)cc12	15	19	98*	-2	13	1
CCOc1ccccc1N1C(=O)CC(N(O)c2ccccc2)C1=O (centres undefined)	5	-3	95*	-6	-14	2
CC(C)(C)c1nnc2sc(SCC(=O)c3ccc(Cl)cc3)nn2c1=O	-10	16	/	-8	0	-3
Cc1ccc(C(=O)O)cc1NS(=O)(=O)c1ccc2ccccc2c1	2	-6	4	/	-11	-1
COc1ccc(Cn2c(CO)cnc2SCC(=O)Nc2cccc(NC(C)=O)c2)cc1	-4	-5	99*	/	-1	0
COc1cccc(NC(=S)NNC(=O)c2c([N+](=O)[O-])c(C)nn2C)c1	-2	5	/	-1	4	-4
CC(C)CC1C(=O)N(Cc2cn(CCC3OCCO3)nn2)CCS(=O)(=O)N1Cc1ccc(-c2ccncc2)cc1 (centres undefined)	/	/	/	/	/	-1
CCOCC(=O)Nc1nc(C)cc(C)n1	69*	4	32	7	-4	1
Cc1ccc2[nH]c3c(=O)n(CC(=O)NCCCN4CCN(c5ccc(F)cc5)CC4)ncc3c2c1	10	-15	0	/	-1	0
COc1cnc(SCc2ccc(Cl)cc2Cl)nc1Cl	-14	9	98*	0	6	-1
Cc1ccc(-c2cnc(C(O)c3ccc(Cl)cc3C)[nH]2)cc1 (centres undefined)	/	/	/	/	/	2
CCOC(=O)c1ccccc1NC(=O)Cc1ccc(S(=O)(=O)N2CCCC2)s1	/	5	0	/	14	3
CC(=O)Nc1ccc(SCC(=O)N(CCC#N)c2ccc(C)cc2)cc1	14	-29	97*	-3	6	-4
C[C@]12CCC(O)CC1=CCC1C2CC[C@]2(C)/C(=N\NC(N)=S)CCC12 (some centres undefined)	2	-5	-9	/	-9	0
CS(=O)(=O)C1=NSC2=NC(=O)/C(=C\c3ccc(OS(=O)(=O)c4ccccc4)cc3)C(=N)N21	15	-6	65	/	-8	5
O=C(O)CC12C[C@H]3C[C@@H](C1)CC(n1ncc(N4CCN(c5ccccc5)CC4)c(Cl)c1=O)(C3)C2	-21	10	98*	-4	8	-3
Fc1ccc(-c2ccnc(=S)[nH]2)cc1	33	17	99*	-4	-12	-3
CC1=NN(c2cc(Cl)c(S(=O)(=O)O)cc2Cl)C(=O)C1	/	/	/	/	/	4
COCCN(CCOC)S(=O)(=O)c1ccc(C(=O)Nc2ccc(S(=O)(=O)Nc3nccc(C)n3)cc2)cc1	-8	-4	90*	1	3	-1
